Results pooled from the literature.
Lines come from different studies, so protocols differ.
PKN1: Serine/threonine-protein kinase N1 (PKN1, Homo sapiens, UniProt Q16512)
MCL1: Induced myeloid leukemia cell differentiation protein Mcl-1 (MCL1, Homo sapiens, UniProt Q07820)
PRSS1: Serine protease 1 (PRSS1, Bos taurus, UniProt P00760)
CA9: Carbonic anhydrase 9 (CA9, Homo sapiens, UniProt Q16790)
PDE4C: 3',5'-cyclic-AMP phosphodiesterase 4C (PDE4C, Homo sapiens, UniProt Q08493)
MMP9: Matrix metalloproteinase-9 (MMP9, Homo sapiens, UniProt P14780)
HDAC9: Histone deacetylase 9 (HDAC9, Homo sapiens, UniProt Q9UKV0)
SIRT5: NAD-dependent protein deacylase sirtuin-5, mitochondrial (SIRT5, Homo sapiens, UniProt Q9NXA8)

Structure (SMILES)	target	assay	conditions	IC50
Clc1ccc(C2(c3ccc(-c4cn[nH]c4)cc3)CCNCC2)cc1	PKN1	enzyme activity, inhibitor		49 nM
O=C(NS(=O)(=O)c1ccc(COc2ccccc2)cc1)c1cccc(-c2cc(Cl)cc(Cl)c2)c1	MCL1	ligand displacement, FP		5100 nM
COc1cc(/C=N/n2c(C)nc3ccc(Br)cc3c2=O)ccc1OCc1ccc(Cl)cc1	PRSS1	enzyme activity, inhibitor		47800 nM
NS(=O)(=O)c1cc(C(=O)N2CCCCC2C(=O)Nc2cc(Cl)ccc2Cl)ccc1F (stereo not drawn)	CA9	enzyme activity, inhibitor		30.2 nM
CN(C)c1ccc(/C=C2/SC(Nc3ccc(S(N)(=O)=O)cc3)=NC2=O)cc1	CA9	enzyme activity, inhibitor		76.1 nM
CCNC(=O)[C@H](CCCNC(=N)CF)NC(=O)c1ccccc1	Protein-arginine deiminase type-4 (PADI4, Homo sapiens, UniProt Q9UM07)	enzyme activity, inhibitor		24300 nM
COc1cc(NCC(=O)Nn2c(C)nc3ccc(Cl)cc3c2=O)cc(OC)c1OC	PRSS1	enzyme activity, inhibitor		54300 nM
N#CCNC(=O)c1ccc(-c2ccnc(Nc3ccc(N4CCOCC4)cc3)n2)cc1	PKN1	enzyme activity, inhibitor		278 nM
NS(=O)(=O)c1ccc(NC(=O)COC(=O)c2c3c(nc4ccccc24)C(=Cc2ccco2)CCC3)cc1	CA9	enzyme activity, inhibitor		96 nM
COc1cc2c(c(OC)c1OC)-c1c(cc3c(c1OC)OCO3)[C@H](OC(=O)c1ccccc1)[C@@](C)(O)[C@@H](C)C2	Cytochrome P450 3A5 (CYP3A5, Homo sapiens, UniProt P20815)	enzyme activity, inhibitor	15 min, pH 7.4	590 nM
NS(=O)(=O)c1ccc(NC2=NC(=O)C(CC(=O)Nc3ccc(Br)cc3)S2)cc1 (stereo not drawn)	CA9	enzyme activity, inhibitor		52 nM
COc1ccc(C2=NN(C3CCCCCC3)C(=O)[C@@H]3CC=CC[C@H]23)cc1-c1ccc(C(N)=O)cc1 (relative stereo)	PDE4C	enzyme activity, inhibitor		501 nM
NS(=O)(=O)c1ccc(Nc2nc(OCC3CCCCC3)c3[nH]cnc3n2)cc1	PKN1	enzyme activity, inhibitor		828 nM
COc1ccc(S(=O)(=O)N2Cc3cc(O)c(O)cc3CC2C(=O)NO)cc1 (stereo not drawn)	MMP9	enzyme activity, inhibitor		> 1000 nM
CC(OC(=O)C1CCCN(C(=O)c2ccc(Cl)cc2)C1)C(=O)Nc1ccc(S(N)(=O)=O)cc1 (stereo not drawn)	CA9	enzyme activity, inhibitor		42.7 nM
COc1cc(/C=N/n2c(C)nc3ccc(C)cc3c2=O)cc([N+](=O)[O-])c1O	PRSS1	enzyme activity, inhibitor		55700 nM
COCCOc1ccc2c(c1)ncn2-c1ccc2cccc(N3CCC(N)CC3)c2n1	PKN1	enzyme activity, inhibitor		36 nM
CCCC[C@H](NC(=O)[C@H](C)c1c(C)[nH]c2ccc(O)cc12)c1ncc(-c2cc3ccccc3nc2OC)[nH]1	HDAC9	enzyme activity, inhibitor		> 45000 nM
COc1ccc2cc(/C=N/n3c(C)nc4ccc(Br)cc4c3=O)ccc2c1	PRSS1	enzyme activity, inhibitor		40700 nM
CCS(=O)(=O)c1cccc(-c2cc(C(=O)NC3CCN(C)CC3)c(C)c3[nH]c4ncc(C)cc4c23)c1	PKN1	enzyme activity, inhibitor		86 nM

Structure (SMILES)	target	assay	conditions	IC50
CNC(=O)c1ccc(NC(=O)CN(Cc2ccc(Cl)cc2)C(=O)c2ccc(S(N)(=O)=O)c(C)c2)c(F)c1	CA9	enzyme activity, inhibitor		28.8 nM
CC(C)c1nc(CN(C)C(=O)N[C@@H](CCN2CCOCC2)C(=O)N[C@H](CC[C@H](Cc2ccccc2)NC(=O)OCc2cncs2)Cc2ccccc2)cs1	Solute carrier family 22 member 7 (SLC22A7, Homo sapiens, UniProt Q9Y694)	transporter uptake, inhibitor		> 100000 nM
O=C1NC(=O)C(c2cnc3ccccn23)=C1c1cn2c3c(cc(F)cc13)CN(C(=O)N1CCCCC1)CC2	PKN1	enzyme activity, inhibitor		108 nM
CC(C)C[C@H](CC(=O)NO)C(=O)N[C@@H](Cc1ccccc1)C(=O)NCCN1CCOCC1	MMP9	enzyme activity, inhibitor, fluorescence		3 nM
COc1ccc(-c2nsc(NC(=O)[C@@H]3C[C@H]3C)c2C)cc1	Metabotropic glutamate receptor 4 (GRM4, Homo sapiens, UniProt Q14833)	calcium signal, antagonist		> 12500 nM
O=C(c1ccc(Nc2nccc(-c3cc4ccccc4s3)n2)cc1)N1CCC(N2CCCC2)CC1	PKN1	enzyme activity, inhibitor		49 nM
Nc1ccc(-c2ccncc2)cc1NC(=O)N1CCCC1	HDAC9	enzyme activity, inhibitor		> 33300 nM
NS(=O)(=O)c1cc(NC(=O)CCc2nnc(-c3ccc(Cl)cc3)o2)ccc1O	CA9	enzyme activity, inhibitor		30.2 nM
COc1ccc([C@@H]2CN(C(=O)[C@@H](O)CO)C[C@@]2(C)[C@@H](C)O)cc1OC1CN(c2ccc(C)cn2)C1	PDE4C	enzyme activity, inhibitor		2.4 nM
Cc1ccc(C(=O)NCCC(=O)NCc2cc(S(N)(=O)=O)ccc2F)c(O)c1	CA9	enzyme activity, inhibitor		1660 nM
Cc1ccc(S(=O)(=O)N=C2C=C(Sc3nnc[nH]3)C(=O)c3ccccc32)cc1	MCL1	ligand displacement, FP		450 nM
COc1ccc(C(=O)N2CCCC(C(=O)Nc3cc(S(N)(=O)=O)ccc3O)C2)c2ccccc12 (stereo not drawn)	CA9	enzyme activity, inhibitor		2610 nM
CCOCc1nc(O)c(-c2nnc(Cc3ccc(Cl)cn3)o2)c(O)c1-c1c(OC)cccc1OC	Histamine H1 receptor (HRH1, Homo sapiens, UniProt P35367)	ligand displacement, radioligand		> 30000 nM
COc1cc(/C=N/n2c(C)nc3ccc(C)cc3c2=O)ccc1OCc1ccccc1	PRSS1	enzyme activity, inhibitor		108000 nM
CN1CCN(c2ccc(Nc3ncc4cc(C#N)c(=O)n(C5CCCC5)c4n3)cc2)CC1	PKN1	enzyme activity, inhibitor		7050 nM
O=c1c(O)c(-c2ccc(O)c(O)c2)oc2cc(O)cc(O)c12	Sulfotransferase 1A1 (SULT1A1, Homo sapiens, UniProt P50225, R213H)	enzyme activity, inhibitor		232 nM
O=C(O)CCNC(=S)NCCCC[C@H](NS(=O)(=O)c1cccc(F)c1)C(=O)N[C@@H](Cc1c[nH]c2ccccc12)C(=O)NC1CCC1	SIRT5	enzyme activity, inhibitor, fluorescence		93 nM
Cn1ncc(Cl)c1-c1cc(C(=O)N[C@H](CN)Cc2ccc(F)c(F)c2)oc1Cl	PKN1	enzyme activity, inhibitor		19 nM
CC(NC(=O)c1ccccc1/N=C/c1c(O)ccc2ccccc12)c1ccccc1 (stereo not drawn)	SIRT5	enzyme activity, inhibitor, HPLC		> 100000 nM
